# Assay results reported in ChEMBL document CHEMBL1126734, “Synthesis of phosphocholine and quaternary amine ether lipids and evaluation of in vitro antineoplastic activity” (1993).
# Legend:
# [1] = system: HL-60; test: Trypan blue exclusion assay (TB) was carried out for 48 h and the in vitro ID50 value was evaluated in the HL-60 leukemic cell system (n=3); format: functional; settings: Homo sapiens, HL-60, 48 h; read-out: ID50 (the source's name)
# How it was run: (§1)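 HL-60 human promyelocytic leukemia cells were grown in suspension in RPMI 1640 with 10% heat-inactivated FBS, penicillin/streptomycin, 2 mM L-glutamine and 0.22% NaHCO3 at 37 °C under 5% CO2. Cells at 5 × 10^5/mL were exposed to various inhibitor concentrations diluted from ethanol stocks into medium for 48 h. Trypan blue in PBS was then added and viable cells were counted by hemocytometer. Triplicate determinations; values in μM.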
# [2] = system: HL-60; test: Standard thymidine incorporation assay (TdR) was carried out for 48 hr and involved a 24-h pulse of [3H]- thymidine (n=5) and ID50 value was evaluated; format: functional; settings: Homo sapiens, read-out: ID50 (the source's name)
# How it was run: (§2)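 HL-60 human promyelocytic leukemia cells in RPMI 1640 with 10% heat-inactivated FBS, 37 °C, 5% CO2. Log-phase cells seeded at 5 × 10^4/well with inhibitor dilutions from ethanol stocks (1 or 10 mg/mL). At 24 h, pulsed with 1.0 μCi [methyl-3H]thymidine (6.7 Ci/mmol) for a further 24 h. Harvested onto glass fiber filters and counted by liquid scintillation as % of control. Quadruplicate determinations. Values in μM.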
# [3] = system: HL-60; test: Standard thymidine incorporation assay (TdR) was carried out for 48 hr with an 8 hr pulse of [3H]- thymidine (TdR8) (n=6) and ID50 value was evaluated; format: functional; settings: Homo sapiens, read-out: ID50 (the source's name)
# How it was run: (§3)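 HL-60 leukemia suspension cultures grown in RPMI 1640/10% FBS at 37 °C, 5% CO2. Cells seeded at 5 × 10^4/well with inhibitors diluted from ethanol stocks. 48-h exposure, with 1.0 μCi [methyl-3H]thymidine (6.7 Ci/mmol) added for the last 8 h. Filter-harvested cells counted by liquid scintillation, uptake expressed as percent of control. Quadruplicate determinations. Results in μM.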
# [4] = system: HL-60; test: Standard thymidine incorporation assay (TdR) was carried out for 48 hr and involved a 24-h pulse of [3H]- thymidine (n=1) and ID50 value was evaluated; format: functional; settings: Homo sapiens, read-out: ID50 (the source's name); how it was run: as §2
# [5] = system: HL-60; test: Trypan blue exclusion assay (TB) was carried out for 48 hr and the in vitro ID50 value was evaluated in the HL-60 leukemic cell system (n=1); format: functional, Homo sapiens; settings: read-out: ID50 (the source's name); how it was run: as §1
# [6] = system: HL-60; test: Standard thymidine incorporation assay (TdR) was carried out for 48 hr with an 8 hr pulse of [3H]- thymidine (TdR8) (n=3) and ID50 value was evaluated; format: functional; settings: Homo sapiens, read-out: ID50 (the source's name); how it was run: as §3
# [7] = system: HL-60; test: Trypan blue exclusion assay (TB) was carried out for 48 hr and the in vitro ID50 value was evaluated in the HL-60 leukemic cell system (n=4); format: functional; settings: Homo sapiens, HL-60, 48 h; read-out: ID50 (the source's name); how it was run: as §1
# [8] = system: HL-60; test: Standard thymidine incorporation assay (TdR) was carried out for 48 hr and involved a 24-h pulse of [3H]- thymidine (n=2) and ID50 value was evaluated; format: functional; settings: Homo sapiens, read-out: ID50 (the source's name); how it was run: as §2
# [9] = system: HL-60; test: Trypan blue exclusion assay (TB) was carried out for 48 hr and the in vitro ID50 value was evaluated in the HL-60 leukemic cell system (n=2); format: functional; settings: Homo sapiens, HL-60, 48 h; read-out: ID50 (the source's name); how it was run: as §1
# [10] = system: HL-60; test: Standard thymidine incorporation assay (TdR) was carried out for 48 hr with an 8 hr pulse of [3H]- thymidine (TdR8) (n=4) and ID50 value was evaluated; format: functional; settings: Homo sapiens, read-out: ID50 (the source's name); how it was run: as §3
# [11] = system: HL-60; test: Standard thymidine incorporation assay (TdR) was carried out for 48 hr and involved a 24-h pulse of [3H]- thymidine (n=3) and ID50 value was evaluated; format: functional; settings: Homo sapiens, read-out: ID50 (the source's name); how it was run: as §2
# [12] = system: HL-60; test: Trypan blue exclusion assay (TB) was carried out for 48 hr and the in vitro ID50 value was evaluated in the HL-60 leukemic cell system (n=9); format: functional; settings: Homo sapiens, HL-60, 48 h; read-out: ID50 (the source's name); how it was run: as §1
# [13] = system: HL-60; test: Standard thymidine incorporation assay (TdR) was carried out for 48 hr with an 8 hr pulse of [3H]- thymidine (TdR8) (n=7) and ID50 value was evaluated; format: functional; settings: Homo sapiens, read-out: ID50 (the source's name); how it was run: as §3
# [14] = system: HL-60; test: Standard thymidine incorporation assay (TdR) was carried out for 48 h and involved a 24-h pulse of [3H]- thymidine (n=6) and ID50 value was evaluated; format: functional; settings: Homo sapiens, read-out: ID50 (the source's name); how it was run: as §2
# [15] = system: HL-60; test: Standard thymidine incorporation assay (TdR) was carried out for 48 hr with an 8 hr pulse of [3H]- thymidine (TdR8) (n=1) and ID50 value was evaluated; format: functional; settings: Homo sapiens, read-out: ID50 (the source's name); how it was run: as §3
# [16] = system: HL-60; test: Standard thymidine incorporation assay (TdR) was carried out for 48 hr with an 8 hr pulse of [3H]- thymidine (TdR8) (n=5) and ID50 value was evaluated; format: functional; settings: Homo sapiens, read-out: ID50 (the source's name); how it was run: as §3
# [17] = system: HL-60; test: Standard thymidine incorporation assay (TdR) was carried out for 48 hr with an 8 hr pulse of [3H]- thymidine (TdR8) (n=16) and ID50 value was evaluated; format: functional; settings: Homo sapiens, read-out: ID50 (the source's name); how it was run: as §3
# [18] = system: HL-60; test: Trypan blue exclusion assay (TB) was carried out for 48 hr and the in vitro ID50 value was evaluated in the HL-60 leukemic cell system (n=33); format: functional; settings: Homo sapiens, HL-60, 48 h; read-out: ID50 (the source's name); how it was run: as §1
# [19] = system: HL-60; test: Standard thymidine incorporation assay (TdR) was carried out for 48 hr and involved a 24-h pulse of [3H]- thymidine (n=21) and ID50 value was evaluated; format: functional; settings: Homo sapiens, read-out: ID50 (the source's name); how it was run: as §2
compound,measurement,setting,value
CCCCCCCCCCCCCCCCSCC(C[N+](C)(C)CC(O)CO)OC (stereo not drawn),IC50,[1],3.62 µM
same,IC50,[2],3.05 µM
same,IC50,[3],1900 nM
CCCCCCCCCCCCCCCCSCCOP(=O)([O-])OCC[N+](C)(C)C,IC50,[4],5.16 µM
same,IC50,"[5]; Homo sapiens, HL-60, 48 h",4.15 µM
CCCCCCCCCCCCCCCCSCC(C[N+](C)(C)CCO)OC (stereo not drawn),IC50,[2],4.34 µM
same,IC50,[6],3.37 µM
same,IC50,[7],3860 nM
CCCCCCCCCCCCCCCCOCC(COP(=O)(O)OCCNC(C)C)OCC (stereo not drawn),IC50,"[5]; Homo sapiens, HL-60, 48 h",4.7 µM
CCCCCCCCCCCCCCCCCC(=O)NCCOP(=O)([O-])OCC[N+](C)(C)C,IC50,[8],7.02 µM
same,IC50,[9],4.56 µM
same,IC50,[10],5730 nM
CCCCCCCCCCCCCCCCOCC(COP(=O)([O-])OCC[n+]1ccccc1)OCC (stereo not drawn),IC50,"[5]; Homo sapiens, HL-60, 48 h",2.64 µM
same,IC50,[11],2560 nM
CCCCCCCCCCCCCCCCCCSCC(C[N+](C)(C)CCCO)OC (stereo not drawn),IC50,[12],2930 nM
same,IC50,[13],2460 nM
same,IC50,[14],3.51 µM
CCCCCCCCCCCCCCCCCCCC(=O)NCC(COP(=O)([O-])OCC[N+](C)(C)C)OCC (stereo not drawn),IC50,[1],3.17 µM
same,IC50,[8],3.39 µM
same,IC50,[10],2710 nM
CCCCCCCCCCCCCCCCOCC(COCCCC[N+](C)(C)CCCO)OC (stereo not drawn),IC50,[1],1.83 µM
same,IC50,[8],1.98 µM
same,IC50,[10],1210 nM
CCCCCCCCCCCCSCC(C[N+](C)(C)C)OC (stereo not drawn),IC50,[4],2.26 µM
CCCCCCCCCCCCCCCCSCC(C[N+]1(C)CCCC1)OCC (stereo not drawn),IC50,[4],2.09 µM
same,IC50,[15],1.9 µM
CCCCCCCCCCCCCCCCCC(=O)N(C)CC(COP(=O)([O-])OCC[N+](C)(C)C)OC (stereo not drawn),IC50,[1],3.97 µM
same,IC50,[8],4.02 µM
same,IC50,[10],3440 nM
CCCCCCCCCCCCCCCCCCSCC(C)(COP(=O)([O-])OCC[N+](C)(C)C)OCC (stereo not drawn),IC50,[9],3.83 µM
CCCCCCCCCCCCCCCCCC(=O)NCCCOP(=O)([O-])OCC[n+]1ccccc1,IC50,[1],4.16 µM
same,IC50,[11],4330 nM
CCCCCCCCCCCCCCC(CSCC(COP(=O)([O-])OCC[N+](C)(C)C)OCC)OC (stereo not drawn),IC50,[1],3.39 µM
same,IC50,[8],2.47 µM
CCCCCCCCCCCCCCCCCC(=O)NCCCOP(=O)([O-])OCC[N+](C)(C)C,IC50,[1],5.48 µM
same,IC50,[11],6080 nM
CCCCCCCCCCCCCCCCOCC(COP(=O)([O-])OCC[N+](C)(C)C)(OC)OC,IC50,"[5]; Homo sapiens, HL-60, 48 h",3.38 µM
CCCCCCC(=O)CCCCCCCCCOCC(COP(=O)([O-])OCC[N+](C)(C)C)OCC (stereo not drawn),IC50,[8],21.9 µM
same,IC50,[9],13 µM
CCCCCCCCCCCCCCCCCCOCC(COP(=O)([O-])OCC[N+](C)(C)Cc1ccccc1)OCC (stereo not drawn),IC50,"[5]; Homo sapiens, HL-60, 48 h",3.65 µM
CCCCCCCCCCCCCCCCSCC(COP(=O)([O-])OCC[N+](C)(C)C)OCCC (stereo not drawn),IC50,[1],2.73 µM
same,IC50,[8],2.19 µM
CCCCCCCCCCCCCCCCCC(=O)NCC(COP(=O)([O-])OCC[N+](C)(C)C)OCC (stereo not drawn),IC50,[2],3.3 µM
same,IC50,[7],1640 nM
CCCCCCCCCCCCCCCCSCC(C[N+](C)(C)CCO)OCCCCCC (stereo not drawn),IC50,[4],7.15 µM
CCCCCCCCCCCCCCCCSCC(COP(=O)(O)OCC[N+](CC)(CC)CC)OCC (stereo not drawn),IC50,"[5]; Homo sapiens, HL-60, 48 h",3.31 µM
CCCCCCCCCCCCCCCCSCC(C[n+]1ccsc1)OC (stereo not drawn),IC50,[8],7.17 µM
same,IC50,"[5]; Homo sapiens, HL-60, 48 h",8.75 µM
CCCCCCCCCCCCCCCCSCC[n+]1ccccc1,IC50,[4],2.28 µM
CCCCCCCCCCCCCCCCSCC[N+](C)(C)CCO,IC50,[4],3.95 µM
CCCCCCCCCCCCCCCCCCOCC(C[N+]1(C)CCC(O)CC1)OCC (stereo not drawn),IC50,[8],4.3 µM
CCCCCCCCOCC(C[N+](C)(C)C)OC (stereo not drawn),IC50,[1],21.2 µM
same,IC50,[6],27 µM
CCCCCCCCCCCCCCCCOCC(C[S+](C)CCO)OC (stereo not drawn),IC50,[1],2.49 µM
same,IC50,[16],2030 nM
same,IC50,[11],2010 nM
CCCCCCCCCCCCCCCCSCCC[N+]1(C)CCC(O)C1 (stereo not drawn),IC50,[4],3.77 µM
CCCCCCCCCCCCCCCCSCC(COC)C[N+](C)(C)CCCO (stereo not drawn),IC50,[4],3.46 µM
CCCCCCCCCCCCCCCCOCC(CSCC[N+](C)(C)C)OC (stereo not drawn),IC50,[1],2.23 µM
same,IC50,[8],2.4 µM
same,IC50,[10],1850 nM
CCCCCCCCCCCCCCCCCC(=O)NCC(COP(=O)([O-])OCC[N+](C)(C)C)OCCCCCCCCCCCCCC (stereo not drawn),IC50,[11],> 100000 nM
CCCCCCCCCCCCCCCCOCC(C[n+]1cccc(CO)c1)OC (stereo not drawn),IC50,[8],1.68 µM
same,IC50,[7],1070 nM
same,IC50,[10],850 nM
CCCCCCCCCCCCCCCCCCOCC(C[N+]1(C)CCOCC1)OCC (stereo not drawn),IC50,[8],3.92 µM
same,IC50,"[5]; Homo sapiens, HL-60, 48 h",2.92 µM
CCCCCCCCCCCCCCCCSCC(COC)C[N+](C)(C)C (stereo not drawn),IC50,[4],3.52 µM
CCCCCCCCCCCCCCCCSCC(C[N+](C)(C)C)OCCCCC (stereo not drawn),IC50,[4],4.97 µM
same,IC50,[15],5.02 µM
same,IC50,"[5]; Homo sapiens, HL-60, 48 h",6.14 µM
CCCCCCCCCCCCCCCCSCC(COP(=O)([O-])OCC[N+](C)(C)C)OCC (stereo in doubt; 2),IC50,[6],3.11 µM
same,IC50,[5],2.25 µM
same,IC50,[11],2190 nM
CCCCCCCCCCCCCCCCSCC(COP(=O)([O-])OCC[N+](C)(C)C)OCC (stereo in doubt; 5),IC50,[5],6.75 µM
CCCCCCCCCCCCCCCCCCOCC(COP(=O)([O-])OCC[N+](C)(C)C)OC (stereo not drawn) [EDELFOSINE],IC50,[17],2410 nM
same,IC50,[18],2480 nM
same,IC50,[19],2380 nM
